From PubChem
Rev-RRE block = HIV Rev-RRE protein-RNA interaction inhibition. 97,000 compounds, 0.79% hits. P05866. inhibition, % at 8 µM. Rev peptide-RRE RNA binding, FRET;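 active means inhibition above the screen-wide mean plus 3 SD, cut at about 35% in these data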
Target sequence (P05866 whole entry, looked up): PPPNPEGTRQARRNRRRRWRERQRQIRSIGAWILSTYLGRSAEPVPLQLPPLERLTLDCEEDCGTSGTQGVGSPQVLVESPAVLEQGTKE
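Test system: Cy5-tagged RRE RNA duplex with fluorescein-tagged Rev peptide; Probe or stimulus: labelled Rev peptide; Schedule: 5 min preincubation and 15 min binding, 25 °C; Signal: FRET fluorescence readout; Evaluation: % inhibition from 671/540 nm acceptor-to-donor ratio, scaled between controls; Control set: DMSO and neomycin B.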
ERb coact inh = blocks coactivator binding to human estrogen receptor beta | Q92731 | TR-FRET ER-beta LBD / SRC1-Cy5 peptide binding; receptor agonist-loaded with 1 µM estradiol | inhibition, % at 25.6 µM | 86,000 compounds, 1.3% hits | AID 633;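 active means compounds whose percent inhibition of the receptor-coactivator binding signal exceeds about 50% in the single-dose screen, limit read from the data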
Smad3 inh = inhibitors of human Smad3 transcription factor binding | P84022 | TR-FRET Smad3/Dy647-FoxH1 peptide binding, europium anti-His | inhibition, % at 25 µM | 88,000 compounds, 0.29% hits;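 active means compounds that reduce the energy-transfer binding signal between the protein and its labelled peptide by more than half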
ERa SRC1 inh = blocks coactivator binding to human estrogen receptor alpha | P03372 | TR-FRET ER-alpha LBD / SRC-1 peptide, estradiol-bound | inhibition, % at 25.6 µM | 86,000 compounds, 1.7% hits; in the data active means inhibition above about 50%
Target sequence (P03372 whole entry, looked up, the tested form may be a part): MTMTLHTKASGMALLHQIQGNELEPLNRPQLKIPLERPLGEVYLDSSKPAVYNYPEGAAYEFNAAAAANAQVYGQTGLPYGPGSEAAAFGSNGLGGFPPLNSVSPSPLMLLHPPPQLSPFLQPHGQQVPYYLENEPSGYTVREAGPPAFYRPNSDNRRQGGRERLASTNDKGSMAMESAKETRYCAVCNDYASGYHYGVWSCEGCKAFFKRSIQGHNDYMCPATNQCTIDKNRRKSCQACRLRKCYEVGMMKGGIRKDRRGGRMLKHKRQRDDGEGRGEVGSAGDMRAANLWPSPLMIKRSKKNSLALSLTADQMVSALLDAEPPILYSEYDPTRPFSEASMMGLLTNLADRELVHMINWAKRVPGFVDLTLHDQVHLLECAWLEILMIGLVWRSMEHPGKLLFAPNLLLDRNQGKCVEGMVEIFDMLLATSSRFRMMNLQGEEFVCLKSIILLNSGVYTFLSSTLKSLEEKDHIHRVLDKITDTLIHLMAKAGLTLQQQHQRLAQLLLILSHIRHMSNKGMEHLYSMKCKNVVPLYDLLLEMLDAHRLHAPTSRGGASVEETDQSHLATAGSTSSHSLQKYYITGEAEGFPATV
ERa coact pot = enhances coactivator binding to human estrogen receptor alpha. P03372. TR-FRET ERalpha-LBD/SRC-Cy5 coactivator binding, 2 h; 100 = basal binding, no effect. coactivator binding (% of control), % at 25.6 µM. 86,000 compounds, 1.3% hits. AID 639; in the data active means activity above about 200%;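 further: binding measured in presence of low estradiol as agonist stimulus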
FAK inh = blocks human focal adhesion kinase activity. biochemical FAK kinase activity assay. inhibition, %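 (tested at 7 µM)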. 97,000 compounds, 0.84% hits. AID 727; in the data active means inhibition above about 19%
Hits are given with their value; n = inactive; x = no result shown; [ ] = another dose, or the depositor's remark. Only some compounds are listed: those with a hit (about 4% of all), similar ones and a draw of the others.

SMILES	Rev-RRE block	ERb coact inh	Smad3 inh	ERa SRC1 inh	ERa coact pot	FAK inh
O=C(COc1ccccc1)Nc1nc(-c2ccc(S(=O)(=O)N3CCOCC3)cc2)cs1	n	n	n	n	328.1[fluorescence artefact?]	n
Cn1nc(CC(=O)NC2CCCCCCCCCCC2)c2ccccc2c1=O	n	54.5[fluorescence artefact?]	n	90.6[fluorescence artefact?]	n	n
CCCCc1cc2c(c(NC(C)=O)n1)c(=O)oc1ccccc12	n	n	n	n	269.9[fluorescence artefact?]	n
CC(C)(C)n1nnnc1CN1CCSCC1	n	n	n	n	n	n
Cc1cc(NC(=O)c2cc(-c3ccccc3)on2)n(-c2ccccc2)n1	n	n	n	n	529[fluorescence artefact?]	n
CCCCN(c1ccccc1)c1ncnc2c1cnn2C	x	x	n	x	x	x
CCn1c2ccccc2c2nnc(SCC(=O)Nc3ccc4c(c3)OCO4)nc21	n	n	n	50	n	n
CC(C)c1ccc(CNc2ccc(N3CCOCC3)cc2)cc1	n	n	n	n	530[fluorescence artefact?]	n
O=C(Cn1cnc2c(cnn2-c2ccc(F)cc2)c1=O)NCC1CCCO1 (stereo not given)	n	n	n	n	200	n
CCSC1=N/C(=C\c2ccc(-c3ccccc3[N+](=O)[O-])o2)C(=O)S1	54	x	x	x	x	n
Cc1cc(C)c(NC(=O)C(C)Sc2nnc(-c3ccco3)n2-c2ccccc2)c(C)c1 (stereo not given)	n	x	x	x	x	n
COC(=O)c1cccc(CSc2nnc(C)s2)c1	n	n	n	n	n	n
O=c1c2ccccc2nc2sc3ccccc3n12	n	x	x	x	x	20
CCN(CC)S(=O)(=O)c1csc(C(=O)OCC(=O)c2ccccc2)c1	n	n	n	n	n	n
CCCCN1CSC(=S)N(Cc2ccccc2)C1	x	x	n	x	x	x
CN(C1CCCCC1)S(=O)(=O)c1ccc(S(=O)(=O)N2CCN(CCC#N)CC2)cc1	n	53.8	n	n	n	n
NC(=O)c1nsc(C(=O)N(CC(=O)NCc2ccco2)c2ccccc2F)c1N	n	n	n	n	n	24
O=C1CCCC2=C1C(c1ccc(Cl)cc1)N1C(=O)CCSC1=N2 (stereo not given)	n	n	n	n	n	n
C=CCN1C(=O)/C(=C/c2ccc(N(C)C)cc2)S/C1=N\c1nnc(CC)s1	131.5[fluorescence artefact?]	n	n	n	n	n
CCC(OC(=O)c1cccs1)C(=O)NCc1ccco1 (stereo not given)	n	n	n	n	n	n
CCOC(=O)c1c(C)[nH]c(C)c1C(=O)CSc1nnc(-c2cc(OC)c(OC)c(OC)c2)o1	n	n	n	n	313	n
CCCCCCCCNC(=O)CCNC(=O)c1ccc(C(C)(C)C)cc1	n	n	n	n	n	n
CCOC(=O)c1cc(C#N)c(SCc2ccc(C#N)cc2)nc1C	n	66[fluorescence artefact?]	64[fluorescence artefact?]	72[fluorescence artefact?]	252[fluorescence artefact?]	n
CCOC(=O)/C(C#N)=C1/SC(CCO)C(=O)N1c1ccccc1 (stereo not given)	n	n	n	n	n	23
COC(=O)c1ccc(CSc2nnc(NC(=O)c3cc4c(s3)CCCC4)s2)cc1	n	n	n	n	234.5	n
SMILES	Rev-RRE block	ERb coact inh	Smad3 inh	ERa SRC1 inh	ERa coact pot	FAK inh
O[C@@H](c1cc([C@@]23C[C@H]4CC[C@@H]2C[C@H](C4)C3)nc2c(Cl)cc(Cl)cc12)[C@@H]1CCCCN1	x	x	n	x	x	x
Cc1cc(NC(=O)CSc2nc3c(c(=O)n2-c2ccc(Br)cc2)SCC3)no1	n	n	n	60[fluorescence artefact?]	n	n
O=C(Nc1ccc(Nc2ccc3c(c2)C(=O)c2ccccc2C3=O)c2c1C(=O)c1ccccc1C2=O)c1ccccc1	x	x	n	x	x	x
Cc1nn(-c2ccc(Cl)cc2)c2sc(C(=O)N3CCN(c4ccccn4)CC3)cc12	n	n	n	n	452.4	n
Cc1oc(C)c2c(=O)ccc3c(c12)OC(N)=C(C#N)C3c1ccccc1Cl (stereo not given)	97[fluorescence artefact?]	x	x	x	x	n
O=C(Oc1ccccc1)N1CCN(c2ccc(F)cc2)CC1	n	n	n	n	n	n
COc1ccc(C2C(C#N)=C(N)Oc3cc4c(cc32)OCO4)cc1 (stereo not given)	n	n	n	n	n	n
CCNC(=O)c1oc2c(c1C)C(=O)CC(C)(C)C2	n	n	n	n	n	n
Cn1c(Oc2ccccc2)c(C=O)c2ccccc21	n	x	x	x	x	n
CC1(C)CC(=O)c2c(oc3cc(O)c(O)cc23)C1	n	58[fluorescence artefact?]	n	n	n	n
c1ccc(-c2cc(-c3cc(-c4ccccn4)[nH]n3)n[nH]2)nc1	x	x	n	x	x	x
COc1ccc(C(=O)NCCn2ccc3ccccc32)cc1	n	n	n	n	n	n
Cc1ccccc1C(=O)Nc1cccc(C#N)c1	n	n	n	n	n	n
Cc1cc(=O)oc2cc(OCC(=O)Nc3nnc(C(C)C)s3)ccc12	n	n	n	n	488	n
O=C(O)/C=C/C=C/c1ccc2c(c1)OCO2	x	x	n	x	x	x
O=C(NCCCN1CCCC1=O)c1ccccc1NS(=O)(=O)c1ccc(Br)cc1	n	n	n	n	n	n
CCSc1nc2c(cnn2-c2ccc(C)cc2)c(=O)[nH]1	x	n	n	n	628.1	x
O=C(CCC1N=C2c3ccccc3N=C(SCc3ccccc3Cl)N2C1=O)NCc1ccco1 (stereo not given)	n	n	n	n	n	n
O=S(=O)(NCCc1csc(-c2cccnc2)n1)c1cccs1	n	x	x	x	x	n
COc1ccc(C[C@@H]2C(=O)N[C@H](C)C(=O)N(C)[C@@H]3Cc4ccc(cc4)Oc4cc(ccc4O)C[C@@H](C(=O)N[C@@H](C)C(=O)N[C@H](C)C(=O)N2C)N(C)C3=O)cc1	x	x	n	x	x	x
CC1=NCC[N@@+]1(CCc1ccccc1)Cc1ccccc1	x	x	n	x	x	x
CCCn1c(=O)c2ccccc2n2c(SCC(=O)c3ccc(CC)cc3)nnc12	n	n	n	n	n	n
COC(=O)c1ccc(S(=O)(=O)N2C3CCC2CC(NC(=O)NC2CCCCC2)C3)cc1 (stereo not given)	n	57.6[fluorescence artefact?]	n	n	n	n
Cc1ccc(Cn2c(=S)[nH]c3ccc(N4CCOCC4)cc3c2=O)o1	x	52[fluorescence artefact?]	n	n	n	x
CCOC(=O)c1cc2sc(C)cc2n1CC(=O)NCc1ccc(F)cc1	n	n	n	n	238[fluorescence artefact?]	n
SMILES	Rev-RRE block	ERb coact inh	Smad3 inh	ERa SRC1 inh	ERa coact pot	FAK inh
COc1ccccc1-n1c(SCC(=O)NC2CCCCC2)nc2c(c1=O)SCC2	n	n	n	n	697	n
CCN1CCN(c2ccc(NC(=O)c3cccc(OCc4ccccc4)c3)cc2)CC1	n	n	n	n	n	n
O=C(CSc1nc2c(sc3ccccc32)c(=O)n1Cc1ccco1)NCC1CCCO1 (stereo not given)	n	n	n	n	279[fluorescence artefact?]	n
COc1ccc(CN2C(=O)C(O)(CC(=O)c3ccc4c(c3)OCO4)c3ccccc32)cc1OC (stereo not given)	n	n	75	n	n	n
CC1(C)S[C@H]2[C@H](NC(=O)C3(N)CCCCC3)C(=O)N2[C@@H]1C(=O)O	x	x	n	x	x	x
O=c1cc(Cl)[nH]c(=O)n1CCNc1ncc(C(F)(F)F)cc1Cl	52.0	x	x	x	x	n
Cc1cnc(C(=O)Nc2ccccc2-c2nnn(CC(=O)NC3CCCC3)n2)cn1	n	n	n	n	n	n
N#C/C(=C\N1CCN(Cc2ccc3c(c2)OCO3)CC1)c1nc2ccccc2s1	65	n	n	n	n	n
